Measured values published in ChEMBL document CHEMBL5696442, “Discovery of type II inhibitors of TGFβ-activated kinase 1 (TAK1) and mitogen-activated protein kinase kinase kinase kinase 2 (MAP4K2)” (J Med Chem, 2015).
Active and inactive are the calls of the source.

Columns and labels:
MEF [1] = experiment: Inhibition of IL-1 induced p38 MAPK phosphorylation level in TAK1 deficient mouse MEF cells at low concentration incubated for 1 hr followed by IL-1 stimulation by Western blot analysis; assay type: functional, cell-based
Outline: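 WT and TAK1-null MEFs were grown in DMEM with 10% FBS, then held in 0.1% FBS for 16 h. Cells were pretreated with inhibitor for 1 h, then stimulated with mouse IL-1α (5 ng/mL, 10 min). Cells were lysed in ice-cold buffer, and extracts were cleared at 16000g and analysed by Western blot.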

MEF [2] = experiment: Inhibition of TGF-beta induced p38 MAPK phosphorylation level in TAK1 deficient mouse MEF cells at low concentration incubated for 1 hr followed by TGF-beta stimulation by Western blot analysis; assay type: functional, cell-based
Outline: (§1)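 TAK1-null MEFs grown in DMEM with 10% FBS, 2 mM L-glutamine and penicillin/streptomycin at 37 °C under 5% CO2. Inhibitors added 1 h before TGFβ (50 pM, 45 min). Cells lysed in ice-cold buffer with phosphatase and protease inhibitors, extracts cleared at 16000g, then p38 and SMAD2 phosphorylation assessed by Western blot.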

MEF [3] = experiment: Inhibition of TGF-beta induced SMAD2 phosphorylation level in TAK1 deficient mouse MEF cells at low concentration incubated for 1 hr followed by TGF-beta stimulation by Western blot analysis; assay type: functional, cell-based; outline: as §1
MEF [4] = experiment: Inhibition of TGFbeta induced SMAD2 phosphorylation level in TAK1 deficient mouse MEF cells at low concentration incubated for 1 hr followed by TGFbeta stimulation by Western blot analysis

Measured: inhibition

COc1cc(O)c2c(c1)/C=C/C[C@H](O)[C@H](O)C(=O)/C=C\C[C@H](C)OC2=O
active: MEF [1] | MEF [2] | MEF [3] | MEF [4]
